# In publication PMC2933309 (Cancer biology & therapy, 2010):
# Entries after “also recorded” stand apart in the source; their conditions may differ.
# Key:
# [1] = system: subcutaneous human tumor xenografts; conditions: oral administration; lung, prostate, pancreatic, glioma, colon, breast; cited from earlier work
# [2] = system: lung carcinoma xenografts; conditions: cited from earlier work
# Pharmacokinetic = assay type: in vivo, Balb/c mice; conditions: plasma; for Cmax: mice
# [3] = PND-1186 levels in tumor samples by HPLC and mass spectroscopy; assay type: in vivo, Balb/c mice; conditions: for maximal PND-1186 in tumors / time to maximal PND-1186 in tumors: subcutaneous 4T1 tumors
# [4] = molecular target: FAK Tyr-397 phosphorylation (pY397 FAK) (Mus musculus, UniProt P34152); assay: Immunoblotting of tumor FAK Tyr-397 phosphorylation in 4T1 tumors; assay type: in vivo, Balb/c mice
# [5] = system: p130Cas Tyr-410 phosphorylation (pY410Cas); assay: Immunoblotting of tumor p130Cas Tyr-410 phosphorylation in 4T1 tumors; assay type: in vivo, Balb/c mice
# [6] = system: 4T1 orthotopic breast carcinoma tumors; assay: Orthotopic 4T1 breast carcinoma tumor growth; assay type: in vivo, Balb/c mice
# [7] = system: 4T1 tumor blood vessels (CD31); assay: Anti-CD31 staining of 4T1 orthotopic tumors; assay type: in vivo, Balb/c mice; conditions: 150 mg/kg p.o. b.i.d.
# [8] = system: tumor-associated splenomegaly; assay: Spleen weight in 4T1 tumor-bearing mice; assay type: in vivo, Balb/c mice
# [9] = system: TNFα-stimulated IL-6 production in 4T1 cells; assay: IL-6 ELISA of TNFα-stimulated 4T1 cells; assay type: cell-based, murine; conditions: 0.25 to 1.0 µM, TNFα 10 ng/ml, 24 h
# 4T1 lung metastases = assay: Spontaneous 4T1 breast to lung metastasis; assay type: in vivo, Balb/c mice; conditions: 150 mg/kg p.o. b.i.d. for 15 days
# [10] = Body weight and toxicity in mouse studies; assay type: in vivo
# Water solubility = assay type: physicochemical
# pY118 paxillin = assay: Immunoblotting of pY118 paxillin in orthotopic 4T1 tumors; assay type: in vivo, Balb/c mice; conditions: 0.5 mg/ml ad libitum
# [11] = system: MDA-MB-231 orthotopic tumors; assay: Orthotopic MDA-MB-231 tumor growth; assay type: in vivo, SCID mice; conditions: 0.5 mg/ml ad libitum, Day 27 (15 days of administration)
# [12] = molecular target: FAK pY397 phosphorylation (Homo sapiens, UniProt Q05397); assay: Immunoblotting of FAK pY397 in MDA-MB-231 tumors; assay type: in vivo; conditions: 0.5 mg/ml ad libitum
# How it was run: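 From day 12 (palpable tumors), mice drank 5% sucrose or 0.5 mg/ml compound in 5% sucrose ad libitum. Tumor growth was followed to Day 70; final tumors were weighed and lysed for immunoblot of the FAK pY397 to total FAK ratio (n=11 control, 13 treated).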
# [13] = system: MDA-MB-231 cells in lungs; assay: Experimental metastasis assay; assay type: in vivo, nude mice; conditions: 150 mg/kg p.o. pre-administered, 1 and 6 h after cell injection
# [14] = system: suspended MDA-MB-231 cells; assay: Apoptosis assay; assay type: cell-based, human; conditions: concentrations up to 10 µM, within 6 h
# How it was run: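 Suspended MDA-MB-231 cells exposed to test compound or DMSO for 1 h or 6 h, then stained with FITC-annexin V for 30 min and analysed by flow cytometry within 1 h. Quadrant gates were set from autofluorescence (negative) and staurosporine 1 µM (positive) controls. Apoptosis is the percent of annexin V-positive cells.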
# cell motility = conditions: 0.1 to 1.0 µM; cited from earlier work
# [15] = system: adherent cell proliferation; conditions: 1.0 µM; cited from earlier work
# [16] = system: carcinoma cells in three-dimensional culture; conditions: 0.1 µM; cited from earlier work
# Src activity = conditions: adherent or suspended 4T1 cells; cited from earlier work
# glioma tumor = conditions: mice; cited from earlier work
# prostate carcinoma cells = conditions: in vitro; cited from earlier work
# [17] = 0.5 mg/ml ad libitum, orthotopic 4T1 tumors
# Sequence of FAK Tyr-397 phosphorylation (pY397 FAK) (P34152 whole entry): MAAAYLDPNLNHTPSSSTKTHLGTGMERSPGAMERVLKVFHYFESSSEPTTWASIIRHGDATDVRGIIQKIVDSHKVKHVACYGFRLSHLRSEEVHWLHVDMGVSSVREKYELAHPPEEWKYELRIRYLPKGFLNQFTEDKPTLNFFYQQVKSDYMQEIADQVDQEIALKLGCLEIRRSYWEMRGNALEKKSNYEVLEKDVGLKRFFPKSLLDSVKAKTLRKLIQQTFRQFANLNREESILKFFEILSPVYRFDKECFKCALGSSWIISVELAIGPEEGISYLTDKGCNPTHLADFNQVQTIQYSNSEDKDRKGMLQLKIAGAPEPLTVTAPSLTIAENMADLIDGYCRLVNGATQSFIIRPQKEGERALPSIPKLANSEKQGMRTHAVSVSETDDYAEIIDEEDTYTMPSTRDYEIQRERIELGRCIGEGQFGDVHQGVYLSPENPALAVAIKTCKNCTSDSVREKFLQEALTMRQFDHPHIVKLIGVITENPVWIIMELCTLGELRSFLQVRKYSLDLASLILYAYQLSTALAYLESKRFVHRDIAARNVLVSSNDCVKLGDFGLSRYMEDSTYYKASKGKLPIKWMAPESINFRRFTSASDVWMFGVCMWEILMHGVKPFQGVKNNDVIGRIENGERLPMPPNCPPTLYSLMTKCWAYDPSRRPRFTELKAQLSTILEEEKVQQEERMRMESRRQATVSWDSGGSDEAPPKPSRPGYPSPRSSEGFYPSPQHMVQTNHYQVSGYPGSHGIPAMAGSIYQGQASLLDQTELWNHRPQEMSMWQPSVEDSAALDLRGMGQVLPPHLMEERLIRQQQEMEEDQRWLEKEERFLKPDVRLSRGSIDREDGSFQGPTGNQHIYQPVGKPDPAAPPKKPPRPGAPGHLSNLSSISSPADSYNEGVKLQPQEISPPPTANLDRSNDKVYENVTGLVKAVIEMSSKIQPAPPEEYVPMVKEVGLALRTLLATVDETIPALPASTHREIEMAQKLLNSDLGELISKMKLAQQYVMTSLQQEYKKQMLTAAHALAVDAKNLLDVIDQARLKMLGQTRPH
# Sequence of FAK pY397 phosphorylation (Q05397 whole entry): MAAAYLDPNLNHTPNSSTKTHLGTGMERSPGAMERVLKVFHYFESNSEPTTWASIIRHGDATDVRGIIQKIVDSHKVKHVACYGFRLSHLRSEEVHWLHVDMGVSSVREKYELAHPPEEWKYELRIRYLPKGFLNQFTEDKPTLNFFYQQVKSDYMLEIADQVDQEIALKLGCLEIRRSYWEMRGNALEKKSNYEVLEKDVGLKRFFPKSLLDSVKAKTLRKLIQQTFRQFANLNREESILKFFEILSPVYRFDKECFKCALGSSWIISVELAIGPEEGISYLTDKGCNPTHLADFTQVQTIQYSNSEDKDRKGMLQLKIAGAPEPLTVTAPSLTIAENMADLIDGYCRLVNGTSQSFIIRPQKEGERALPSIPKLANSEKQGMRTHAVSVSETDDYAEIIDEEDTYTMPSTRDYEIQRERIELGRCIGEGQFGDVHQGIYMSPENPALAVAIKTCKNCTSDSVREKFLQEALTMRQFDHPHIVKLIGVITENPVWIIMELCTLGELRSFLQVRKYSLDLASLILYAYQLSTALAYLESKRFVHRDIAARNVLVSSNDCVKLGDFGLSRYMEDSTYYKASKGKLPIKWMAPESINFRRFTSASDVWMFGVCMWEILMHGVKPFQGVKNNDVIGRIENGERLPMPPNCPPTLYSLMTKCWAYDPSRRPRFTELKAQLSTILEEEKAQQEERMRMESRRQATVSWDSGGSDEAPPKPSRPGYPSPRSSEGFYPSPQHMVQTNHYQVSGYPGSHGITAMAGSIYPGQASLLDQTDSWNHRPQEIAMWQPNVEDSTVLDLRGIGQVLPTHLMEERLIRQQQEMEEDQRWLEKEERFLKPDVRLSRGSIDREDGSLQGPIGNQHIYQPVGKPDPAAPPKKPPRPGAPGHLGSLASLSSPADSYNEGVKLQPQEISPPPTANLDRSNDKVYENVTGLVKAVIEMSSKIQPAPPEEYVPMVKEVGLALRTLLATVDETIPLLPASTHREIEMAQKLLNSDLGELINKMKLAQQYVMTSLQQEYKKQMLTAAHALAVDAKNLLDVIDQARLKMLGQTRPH
structure (smiles),measurement,setting,value
"CN(c1ncccc1CNc1nc(Nc2ccc3c(c2)CC(=O)N3)ncc1C(F)(F)F)S(C)(=O)=O [PF-562,271]",growth of subcutaneous human tumor xenografts,[1],reduces the growth
same,tumor microvessel density,[2],reduced tumor microvessel density
CNC(=O)c1ccccc1Nc1cc(Nc2ccc(N3CCOCC3)cc2OC)ncc1C(F)(F)F [PND-1186],Cmax,Pharmacokinetic; 30 mg/kg i.p.,34.8 µM
same,bioavailability,"Pharmacokinetic; Balb/c, mouse, ip, 30 mg/kg",31.1%
same,bioavailability,"Pharmacokinetic; Balb/c, mouse, ip, 100 mg/kg",42.2%
same,Cmax,"Pharmacokinetic; Balb/c, mouse, ip, 100 mg/kg, CMAX, 100 mg/kg i.p.",117 µM
same,concentration at 7 days,"Pharmacokinetic; Balb/c, mouse, oral, 0.5 mg/ml",1.2 µM
same,bioavailability,"Pharmacokinetic; Balb/c, mouse, po, 150 mg/kg",14.8%
same,maximal PND-1186 in tumors,[3]; 30 mg/kg single i.p.,0.75 µg/g
same,time to maximal PND-1186 in tumors,[3]; 30 mg/kg single i.p.,≤ 1 h
same,maximal PND-1186 in tumors,[3]; 100 mg/kg single i.p.,16.1 µg/g
same,time to maximal PND-1186 in tumors,[3]; 100 mg/kg single i.p.,≤ 1 h
same,concentration at 7 days,"[3]; Balb/c, mouse, tumor, oral, 0.5 mg/ml",522 ng/g
same,FAK pY397 phosphorylation in primary 4T1 tumors,[4]; [17],sufficient to inhibit
same,tumor FAK pY397 phosphorylation at 12 h,"[4]; 30 mg/kg single i.p., subcutaneous 4T1 tumors, 12 h",not significantly inhibited
same,p130Cas pY410 phosphorylation in primary 4T1 tumors,[5]; [17],sufficient to inhibit
same,p130Cas Tyr-410 phosphorylation (pY410Cas) in tumors,"[5]; 100 mg/kg single i.p., subcutaneous 4T1 tumors, by 3 h",significantly reduced
same,tumor size by caliper measurements versus control,"[6]; 0.5 mg/ml ad libitum, Day 13",tumor size was significantly different
same,reduction of final tumor volume compared to vehicle control,"[6]; 150 mg/kg p.o. b.i.d., 16 days",3 fold
same,tumor volume compared to vehicle control,"[6]; 150 mg/kg p.o. b.i.d., Day 7",significantly reduced tumor volume
same,vascular differences by anti-CD31 staining,[7],no major vascular differences
same,spleen size,[8]; 0.5 mg/ml ad libitum,of normal size
same,spleen appearance,[8]; 150 mg/kg p.o. b.i.d.,"healthy and indistinguishable from non-treated, non-tumor bearing mice"
same,"spleen weight, vehicle-treated over PND-1186-treated mice",[8]; 150 mg/kg p.o. b.i.d.,> 2 fold
same,IL-6 release,[9],inhibited IL-6 release in a dose-dependent manner
same,mice with high lung metastatic burden,4T1 lung metastases,no mice with a high metastatic burden
same,toxicity or weight loss,[10]; 0.5 mg/ml ad libitum administration,no signs of toxicity or weight loss; also recorded: without toxicity or weight loss
same,effect on total body weight,"[10]; 150 mg/kg p.o. b.i.d., 4T1 tumor-bearing Balb/c mice",without affects on total body weight
same,solubility,Water solubility,> 20 mg/mL
same,pY118 paxillin phosphorylation in tumors,pY118 paxillin,inhibited
same,tumor size by caliper measurements versus control,[11],control tumors were significantly larger
same,FAK pY397 phosphorylation in MDA-MB-231 tumors,[12],significantly reduce
same,accumulation of tumor cells in the lungs,[13],significantly inhibited the accumulation of tumor cells in the lungs
same,MDA-MB-231 apoptosis by annexin V binding,[14],did not promote MDA-MB-231 apoptosis
same,cell motility,cell motility,prevents cell motility in a dose-dependent fashion
same,adherent cell proliferation,[15],limited inhibitory effects on adherent cell proliferation
same,carcinoma cell apoptosis under three-dimensional culture conditions,[16],selectively promotes carcinoma cell apoptosis
same,Src activity,Src activity,does not inhibit Src activity
CNC(=O)c1ccccc1Nc1nc(Nc2ccc(N3CCOCC3)cc2OC)ncc1Cl [TAE-226],glioma tumor growth,glioma tumor,can prevent glioma tumor growth in mice
"CS(=O)(=O)c1cccc(CNc2nc(Nc3ccc4c(c3)CCC(=O)N4)ncc2C(F)(F)F)c1 [PF-573,228]",prostate carcinoma cell motility,prostate carcinoma cells,prevented prostate carcinoma cell motility in vitro
